Laboratory results taken from ChEMBL document CHEMBL1135709, “2,6-Di(omega-aminoalkyl)-2,5,6,7-tetrahydropyrazolo[3,4,5-mn]pyrimido[5,6,1-de]acridine-5,7-diones: novel, potent, cytotoxic, and DNA-binding agents” (J Med Chem, 2002).

How the values were obtained:
OVCAR-4 [1] = experiment: Percent growth of NCI cell line, ovarian: OVCAR-4 exposed for 48 hr at 10e-4 concentration; type: functional, Homo sapiens
Method in brief: (§1)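 NCI panel cell lines exposed 48 h to 10^-8, 10^-6 and 10^-4 M drug; read-out is percent growth at each concentration.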

SNB-19 [2] = experiment: Percent growth of NCI cell line, CNS: SNB-19 exposed for 48 hr at 10e-4 concentration; type: functional, Homo sapiens; method in brief: as §1
MCF7 [3] = experiment: Percent growth of NCI cell line, breast: MCF-7 exposed for 48 hr at 10e-6 concentration; type: functional, Homo sapiens; method in brief: as §1
HT-29 = experiment: In vitro cytotoxic potency against HT-29 (human colon adenocarcinoma) cell line.; type: functional, cell-based
DU-145 [4] = experiment: Percent growth of NCI cell line, prostate: DU-145 exposed for 48 hr at 10e-8 concentration; type: functional, Homo sapiens; method in brief: as §1
SNB-19 [5] = experiment: Percent growth of NCI cell line, CNS: SNB-19 exposed for 48 hr at 10e-6 concentration; type: functional, Homo sapiens; method in brief: as §1
DU-145 [6] = experiment: Percent growth of NCI cell line, prostate: DU-145 exposed for 48 hr at 10e-6 concentration; type: functional, Homo sapiens; method in brief: as §1
DU-145 [7] = experiment: Percent growth of NCI cell line, prostate: DU-145 exposed for 48 hr at 10e-4 concentration; type: functional, Homo sapiens; method in brief: as §1
HCT-15 [8] = experiment: Percent growth of NCI cell line, colon: HCT-15 exposed for 48 hr at 10e-4 concentration; type: functional, Homo sapiens; method in brief: as §1
[9] = Percent growth of NCI cell line, leucemia K562 exposed for 48 hr at 10e-6 concentration; type: functional, Homo sapiens; method in brief: as §1
HCT-15 [10] = experiment: Percent growth of NCI cell line, colon: HCT-15 exposed for 48 hr at 10e-6 concentration; type: functional, Homo sapiens; method in brief: as §1
MCF7 [11] = experiment: Percent growth of NCI cell line, breast: MCF-7 exposed for 48 hr at 10e-8 concentration; type: functional, Homo sapiens; method in brief: as §1
NCI-H460 [12] = experiment: Percent growth of NCI cell line, lung-nsc: NCI-H460 exposed for 48 hr at 10e-8 concentration; type: functional, Homo sapiens; method in brief: as §1
786-0 [13] = experiment: Percent growth of NCI cell line, renal: 786-0 exposed for 48 hr at 10e-6 concentration; type: functional, Homo sapiens; method in brief: as §1
786-0 [14] = experiment: Percent growth of NCI cell line, renal: 786-0 exposed for 48 hr at 10e-4 concentration; type: functional, Homo sapiens; method in brief: as §1
OVCAR-4 [15] = experiment: Percent growth of NCI cell line, ovarian: OVCAR-4 exposed for 48 hr at 10e-6 concentration; type: functional, Homo sapiens; method in brief: as §1
786-0 [16] = experiment: Percent growth of NCI cell line, renal: 786-0 exposed for 48 hr at 10e-8 concentration; type: functional, Homo sapiens; method in brief: as §1
Calf thymus DNA = experiment: CT-DNA binding required to produce a 50% drop in fluorescence of DNA-bound ethidium.; type: nucleic-acid assay; details: Bos taurus
Method in brief: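 Ethidium displacement from calf thymus DNA in 10 mM Na2HPO4, 10 mM NaH2PO4, 1 mM EDTA, pH 7.0, containing 1.26 μM ethidium bromide and 1 μM CT-DNA. Drug added serially from ~5 mM DMSO stock; 20 °C; fluorescence excitation 546 nm, emission 595 nm. C50 = drug concentration lowering DNA-bound ethidium fluorescence by 50%, mean of three determinations.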

[17] = Percent growth of NCI cell line, leucemia K562 exposed for 48 hr at 10e-8 concentration; type: functional, Homo sapiens; method in brief: as §1
NCI-H460 [18] = experiment: Percent growth of NCI cell line, lung-nsc: NCI-H460 exposed for 48 hr at 10e-6 concentration; type: functional, Homo sapiens; method in brief: as §1
NCI-H460 [19] = experiment: Percent growth of NCI cell line, lung-nsc: NCI-H460 exposed for 48 hr at 10e-4 concentration; type: functional, Homo sapiens; method in brief: as §1
HCT-15 [20] = experiment: Percent growth of NCI cell line, colon: HCT-15 exposed for 48 hr at 10e-8 concentration; type: functional, Homo sapiens; method in brief: as §1
MCF7 [21] = experiment: Percent growth of NCI cell line, breast: MCF-7 exposed for 48 hr at 10e-4 concentration; type: functional, Homo sapiens; method in brief: as §1
OVCAR-4 [22] = experiment: Percent growth of NCI cell line, ovarian: OVCAR-4 exposed for 48 hr at 10e-8 concentration; type: functional, Homo sapiens; method in brief: as §1
SNB-19 [23] = experiment: Percent growth of NCI cell line, CNS: SNB-19 exposed for 48 hr at 10e-8 concentration; type: functional, Homo sapiens; method in brief: as §1
[24] = Percent growth of NCI cell line, leucemia K562 exposed for 48 hr at 10e-4 concentration; type: functional, Homo sapiens; method in brief: as §1
LOX IMVI [25] = experiment: Percent growth of NCI cell line, melanoma: LOX IMVI exposed for 48 hr at 10e-4 concentration; type: functional, Homo sapiens; method in brief: as §1
LOX IMVI [26] = experiment: Percent growth of NCI cell line, melanoma: LOX IMVI exposed for 48 hr at 10e-6 concentration; type: functional, Homo sapiens; method in brief: as §1
LOX IMVI [27] = experiment: Percent growth of NCI cell line, melanoma: LOX IMVI exposed for 48 hr at 10e-8 concentration; type: functional, Homo sapiens; method in brief: as §1
LoVo [28] = experiment: Cytotoxicity activity on LoVo human adenocarcinoma cell line after 1 hr of drug exposure; type: functional, cell-based
Method in brief: (§2)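 LoVo (sensitive) and LoVo/Dx (resistant) human colon adenocarcinoma cells seeded at 2.5 × 10^5 cells/mL medium; drug solutions added to culture. IC50 = drug concentration inhibiting cell growth by 50%, assays in triplicate.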

LoVo [29] = experiment: Cytotoxicity activity on LoVo/Dx human adenocarcinoma cell line after 144 hr of drug exposure; type: functional, cell-based
Method in brief: (§3)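 LoVo (sensitive) and LoVo/Dx (resistant) human colon adenocarcinoma cells seeded at 2.5 × 10^5 cells/mL medium; drug solutions added to culture.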

LoVo [30] = experiment: Cytotoxicity activity on LoVo/Dx human adenocarcinoma cell line after 1 hr of drug exposure; type: functional, cell-based; method in brief: as §2
LoVo [31] = experiment: Cytotoxicity activity on LoVo human adenocarcinoma cell line after 144 hr of drug exposure; type: functional, cell-based; method in brief: as §3

Row | Structure (SMILES) | C50 (Calf thymus DNA) [µM] | Growth (OVCAR-4 [1]) [%] | Growth (SNB-19 [2]) [%] | Growth (MCF7 [3]) [%] | IC50 (HT-29) [nM] | Growth (DU-145 [4]) [%] | Growth (SNB-19 [5]) [%] | Growth (DU-145 [6]) [%] | Growth (DU-145 [7]) [%] | Growth (HCT-15 [8]) [%] | Growth [9] [%] | Growth (HCT-15 [10]) [%] | Growth (MCF7 [11]) [%] | Growth (NCI-H460 [12]) [%] | Growth (786-0 [13]) [%] | Growth (786-0 [14]) [%] | Growth (OVCAR-4 [15]) [%] | Growth (786-0 [16]) [%] | Growth [17] [%] | Growth (NCI-H460 [18]) [%] | other results
1 | COc1ccc2c(c1)c1nn(CCN3CCCCC3)c3ccc4c(=O)n(CCN(C)C)c(=O)n2c4c13 | 0.0099 | -89 | -54 | 4 | 0.04 | 39 | 8 | -51 | -91 | -61 | 12 | -34 | 42 | 22 | -41 | -67 | -84 | 20 | 39 | -36 | Growth (NCI-H460 [19]): -57%; Growth (HCT-15 [20]): 24%; Growth (MCF7 [21]): -12%; Growth (OVCAR-4 [22]): 15%; Growth (SNB-19 [23]): 55%; Growth [24]: -12%
2 | COc1cccc2c1C(=O)c1c(O)c3c(c(O)c1C2=O)C[C@@](O)(C(=O)CO)C[C@@H]3O[C@H]1C[C@H](N)[C@H](O)[C@H](C)O1 [DOXORUBICIN] | – | – | – | – | – | – | – | – | – | – | – | – | – | – | – | – | – | – | – | – | IC50 (LoVo [28]): 860 nM; IC50 (LoVo [29]): 2400 nM; IC50 (LoVo [30]): 9700 nM; IC50 (LoVo [31]): 24 nM
3 | O=C1c2c(O)ccc(O)c2C(=O)c2c(NCCNCCO)ccc(NCCNCCO)c21 | 0.037 | – | – | – | – | – | – | – | – | – | – | – | – | – | – | – | – | – | – | – | –
4 | CN(C)CCn1c(=O)c2ccc3c4c(nn3CCN3CCCCC3)c3cc([N+](=O)[O-])ccc3n(c1=O)c24 | 0.01 | – | – | – | 0.21 | – | – | – | – | – | – | – | – | – | – | – | – | – | – | – | –

More lines, main results first:

Row | C50 (Calf thymus DNA) [µM] | Structure (SMILES) | Growth (OVCAR-4 [1]) [%] | Growth (SNB-19 [2]) [%] | Growth (MCF7 [3]) [%] | IC50 (HT-29) [nM] | Growth (DU-145 [4]) [%] | Growth (SNB-19 [5]) [%] | Growth (DU-145 [6]) [%] | Growth (DU-145 [7]) [%] | Growth (HCT-15 [8]) [%] | Growth [9] [%] | Growth (HCT-15 [10]) [%] | Growth (MCF7 [11]) [%] | Growth (NCI-H460 [12]) [%] | Growth (786-0 [13]) [%] | Growth (786-0 [14]) [%] | Growth (OVCAR-4 [15]) [%] | Growth (786-0 [16]) [%] | Growth [17] [%] | Growth (NCI-H460 [18]) [%] | other results
5 | 0.07 | CN(C)CCn1c(=O)c2ccc3c4c(nn3CCN(C)C)c3cc([N+](=O)[O-])ccc3n(c1=O)c24 | -96 | -93 | -12 | 0.98 | 82 | 2 | -16 | -94 | -89 | 6 | -4 | 81 | 47 | -25 | -99 | -55 | 36 | 82 | -19 | Growth (LOX IMVI [25]): -89%; Growth (LOX IMVI [26]): 5%; Growth (LOX IMVI [27]): 79%; IC50 (LoVo [28]): 520 nM; IC50 (LoVo [29]): 13 nM; IC50 (LoVo [30]): 190 nM; Growth (NCI-H460 [19]): -94%; Growth (HCT-15 [20]): 68%; Growth (MCF7 [21]): -93%; Growth (OVCAR-4 [22]): 57%; Growth (SNB-19 [23]): 75%; IC50 (LoVo [31]): 16 nM; Growth [24]: -38%
6 | 0.12 | CN(C)CCCn1nc2c3ccccc3n3c(=O)n(CCN(C)C)c(=O)c4ccc1c2c43 | – | – | – | 68 | – | – | – | – | – | – | – | – | – | – | – | – | – | – | – | –
7 | 0.0018 | CN(C)CCn1c(=O)c2ccc3c4c(nn3CCN(C)C)c3ccccc3n(c1=O)c24 | -56 | -41 | -41 | 37 | 60 | -3 | -16 | -37 | -85 | -27 | -29 | 63 | 30 | -42 | -90 | -36 | 27 | 61 | -44 | Growth (LOX IMVI [25]): -93%; Growth (LOX IMVI [26]): -32%; Growth (LOX IMVI [27]): 65%; IC50 (LoVo [28]): 290 nM; IC50 (LoVo [29]): 3.9 nM; IC50 (LoVo [30]): 79 nM; Growth (NCI-H460 [19]): -79%; Growth (HCT-15 [20]): 48%; Growth (MCF7 [21]): -95%; Growth (OVCAR-4 [22]): 51%; Growth (SNB-19 [23]): 66%; IC50 (LoVo [31]): 12 nM; Growth [24]: -67%
8 | 0.052 | COc1ccc2c(c1)c1nn(CCN(C)C)c3ccc4c(=O)n(CCN(C)C)c(=O)n2c4c13 | -82 | -62 | -27 | 11 | 54 | -15 | -11 | -77 | -80 | -14 | -31 | 49 | 9 | -26 | -96 | -73 | 28 | 47 | -60 | Growth (LOX IMVI [25]): -80%; Growth (LOX IMVI [26]): -19%; Growth (LOX IMVI [27]): 62%; IC50 (LoVo [28]): 290 nM; IC50 (LoVo [29]): 1.8 nM; IC50 (LoVo [30]): 140 nM; Growth (NCI-H460 [19]): -95%; Growth (HCT-15 [20]): 36%; Growth (MCF7 [21]): -89%; Growth (OVCAR-4 [22]): 40%; Growth (SNB-19 [23]): 62%; IC50 (LoVo [31]): 13 nM; Growth [24]: -81%
9 | 0.037 | COc1ccc2c(c1)c1nn(CCCN(C)C)c3ccc4c(=O)n(CCN(C)C)c(=O)n2c4c13 | – | – | – | 37 | – | – | – | – | – | – | – | – | – | – | – | – | – | – | – | –
10 | 0.0066 | CN(C)CCCn1nc2c3cc(O)ccc3n3c(=O)n(CCN(C)C)c(=O)c4ccc1c2c43 | – | – | – | 61 | – | – | – | – | – | – | – | – | – | – | – | – | – | – | – | –
